Test results published in publication PMC4867259 (Free radical biology & medicine, 2016).

Legend:
DEGS1 = target: T1, DEGS1 (Homo sapiens, UniProt O15121); test: In vitro DEGS assay with HCT-116 cell homogenates; format: biochemical
T1 sequence (O15121 1-323): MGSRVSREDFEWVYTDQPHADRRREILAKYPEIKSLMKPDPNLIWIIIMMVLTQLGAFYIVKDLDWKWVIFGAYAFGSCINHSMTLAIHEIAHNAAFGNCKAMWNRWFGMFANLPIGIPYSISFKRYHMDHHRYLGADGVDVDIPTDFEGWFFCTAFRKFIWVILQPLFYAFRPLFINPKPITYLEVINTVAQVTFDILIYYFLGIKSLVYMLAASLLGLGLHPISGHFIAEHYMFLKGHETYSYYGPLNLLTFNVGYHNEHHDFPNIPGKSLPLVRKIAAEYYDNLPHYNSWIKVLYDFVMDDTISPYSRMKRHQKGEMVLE
Procedure, shortened: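 HCT-116 cells were treated for 1 or 2 h with test compound, reference inhibitor or DMSO. Cells were homogenized in 5 mM Hepes (pH 7.4) with 50 mM sucrose and kept 10 min on ice, and unbroken cells were removed at 250 × g for 5 min at 4 °C. Homogenate was incubated with 2 mM NADH and 10 μM C8:0-dihydroceramide substrate for 1 h at 37 °C. Lipids were extracted and C8:0-Cer and C8:0-SM quantified by LC-MS/MS; n = 3 independent experiments.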

HT-29 cells = test: MTT cell viability assay, HT-29; format: cell-based, human; details: time- and dose-dependent
Procedure, shortened: (§1)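 Cells were grown with 10% FBS at 37 °C and 5% CO2: HCT-116 in McCoy's 5A, HT-29 in DMEM. Cells were exposed to test compound at indicated concentrations and times, and viability was read by MTT (mitochondrial dehydrogenase activity) relative to DMSO controls. […] Values are mean SD of at least three independent experiments.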

HCT-116 cells [1] = test: Western blotting of LC3-II, caspase-9 and PARP; format: cell-based, human; details: 20 μM for 24 h
Procedure, shortened: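 HCT-116 lysates were prepared in Tris-EDTA with 1% SDS, 2 mM Na3VO4 and protease inhibitors, and protein was quantified by BCA. Equal protein was resolved by SDS-PAGE and probed for LC3, caspase-9, PARP-1 and actin. Caspase-9 activation and PARP cleavage served as apoptosis read-outs and LC3-II as the autophagy read-out. Blots are representative of three or more independent experiments.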

HCT-116 cells [2] = test: Sphingolipid levels by LC-MS/MS; format: cell-based, human
Procedure, shortened: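 Treated HCT-116 pellets were extracted in methanol/chloroform/water with internal standards (C12:0- and C25:0-ceramide, C17-sphingosine, C17-sphinganine, C12:0-SM), tip-sonicated 20 s, and incubated overnight at 48 °C. An aliquot was taken for total choline phospholipids (enzymatic colorimetric assay). The remainder was hydrolysed with methanolic KOH (37 °C, 2 h) and dried under N2. Positive-mode MRM LC-MS/MS was run, ceramides/sphingoid bases on C18 and SMs on C8; vs DMSO controls, n ≥ 3.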

HCT-116 cells [3] = test: Annexin V / propidium iodide apoptosis, flow cytometry; format: cell-based, human; details: 20 μM for 24 h, compared with DMSO-treated controls
Procedure, shortened: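 HCT-116 cells were grown in McCoy's 5A with 10% FBS at 37 °C and 5% CO2. After treatment, floating and attached cells were pooled and stained with an annexin V–fluorescein/propidium iodide kit. Flow cytometry read apoptosis from annexin V (Ex 488, Em 518 nm) and necrosis from PI (Ex 488-540, Em 617 nm). Data are representative of three or more independent experiments.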

HCT-116 cells [4] = test: MTT cell viability assay, HCT-116; format: cell-based, human; details: time- and dose-dependent
Procedure, shortened: as §1

DEGS = target: T2, DEGS (Rattus norvegicus, UniProt Q5XIF5); test: DEGS assay with rat liver microsomal fraction; format: biochemical; details: rat liver microsomal fraction as source of DEGS; data not shown
T2 sequence (Q5XIF5 1-323): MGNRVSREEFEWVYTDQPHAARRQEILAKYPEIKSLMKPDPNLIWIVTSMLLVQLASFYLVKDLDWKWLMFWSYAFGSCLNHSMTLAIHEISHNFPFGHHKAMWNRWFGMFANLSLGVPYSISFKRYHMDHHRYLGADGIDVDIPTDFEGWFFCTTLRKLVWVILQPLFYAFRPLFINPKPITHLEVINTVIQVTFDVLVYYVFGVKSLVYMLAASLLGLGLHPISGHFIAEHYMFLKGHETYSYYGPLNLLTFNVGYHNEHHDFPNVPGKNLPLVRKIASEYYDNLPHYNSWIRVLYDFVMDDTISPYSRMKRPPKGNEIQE

[5] = tested on: DEGS-1 protein expression in HCT-116 cells; test: Western blotting of DEGS-1 protein expression; format: cell-based, human; details: 10 or 20 μM for 8 or 16 h
Procedure, shortened: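 HCT-116 cells were lysed in Tris-EDTA buffer with 1% SDS, 2 mM Na3VO4 and protease inhibitors. Protein was measured by BCA, and equal amounts were resolved by SDS-PAGE and immunoblotted with anti-DEGS-1 antibody.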

human recombinant 5-LOX = target: T3, human recombinant 5-LOX (Homo sapiens, UniProt P09917); test: 5-LOX activity, ferrous oxidation-xylenol orange; format: biochemical
T3 sequence (P09917 1-674): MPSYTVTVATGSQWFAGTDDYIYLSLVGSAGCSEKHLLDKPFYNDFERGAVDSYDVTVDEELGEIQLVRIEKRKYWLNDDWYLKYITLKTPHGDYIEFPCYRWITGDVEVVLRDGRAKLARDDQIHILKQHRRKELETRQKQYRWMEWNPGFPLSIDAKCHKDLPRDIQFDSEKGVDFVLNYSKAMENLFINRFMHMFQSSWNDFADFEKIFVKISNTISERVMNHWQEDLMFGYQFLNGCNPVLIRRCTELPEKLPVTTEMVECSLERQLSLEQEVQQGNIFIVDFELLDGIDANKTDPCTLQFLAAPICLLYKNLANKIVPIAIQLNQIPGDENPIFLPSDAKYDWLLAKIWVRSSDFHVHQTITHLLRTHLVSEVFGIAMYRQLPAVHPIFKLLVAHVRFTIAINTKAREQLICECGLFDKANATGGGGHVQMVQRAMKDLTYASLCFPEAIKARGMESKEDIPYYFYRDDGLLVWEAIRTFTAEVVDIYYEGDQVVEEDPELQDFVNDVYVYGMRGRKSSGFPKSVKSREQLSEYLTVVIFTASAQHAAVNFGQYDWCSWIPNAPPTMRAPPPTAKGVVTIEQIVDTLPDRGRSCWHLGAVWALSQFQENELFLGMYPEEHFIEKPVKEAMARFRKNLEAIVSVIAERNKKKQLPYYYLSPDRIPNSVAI

human recombinant COX-2 = target: T4, human recombinant COX-2 (Homo sapiens, UniProt P35354); test: COX-2 enzyme activity assay; format: biochemical
T4 sequence (P35354 18-604): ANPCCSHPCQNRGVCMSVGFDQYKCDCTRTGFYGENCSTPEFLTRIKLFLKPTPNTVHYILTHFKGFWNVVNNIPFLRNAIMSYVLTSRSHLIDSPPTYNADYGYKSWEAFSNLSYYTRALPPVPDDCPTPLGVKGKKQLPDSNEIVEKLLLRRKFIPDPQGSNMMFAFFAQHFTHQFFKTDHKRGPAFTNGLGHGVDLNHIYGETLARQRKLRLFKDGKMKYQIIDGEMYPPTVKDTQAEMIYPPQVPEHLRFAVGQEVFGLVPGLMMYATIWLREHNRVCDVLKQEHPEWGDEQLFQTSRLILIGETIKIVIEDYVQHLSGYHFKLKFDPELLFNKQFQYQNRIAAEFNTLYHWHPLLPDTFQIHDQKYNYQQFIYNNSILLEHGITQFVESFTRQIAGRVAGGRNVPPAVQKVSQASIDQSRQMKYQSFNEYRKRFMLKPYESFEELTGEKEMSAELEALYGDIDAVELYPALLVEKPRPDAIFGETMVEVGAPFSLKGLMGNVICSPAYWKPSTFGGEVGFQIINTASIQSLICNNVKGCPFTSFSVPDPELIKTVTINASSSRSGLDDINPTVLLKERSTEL
Procedure, shortened: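 Test compound was preincubated with enzyme in 0.1 M Tris (pH 8.0) containing 5 mM EDTA, 2 mM phenol and 1 µM hematin. Arachidonic acid (5 µM final) was added for 2 min, and 0.1 M HCl stopped the reaction. Stannous chloride in 0.1 M HCl reduced PGG2/PGH2 to PGF2α, quantified by ELISA. IC50 values are mean ± SEM of four or more independent experiments.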

[6] = tested on: colon tumorigenesis induced by AOM and DSS; test: AOM/DSS-induced colon tumorigenesis in mice; format: in vivo, male Balb/c mice; details: 0.022% in diet

CCCCCCCCCCCCCC1=C([C@@H](O)[C@H](CO)NC(=O)CCCCCCC)C1 [C8-CPPC, C8-cyclopropenylceramide, reference compound]
inhibition of DEGS1 enzyme activity (DEGS1; 1 μM, 1 or 2 h treatment of HCT-116 cells): ~ 95%

Cc1cc(O)cc2c1O[C@](C)(CCC[C@H](C)CCC[C@H](C)CCCC(C)C(=O)O)CC2 (some centres unmarked) [δT-13’-COOH]
cell viability (HT-29 cells): decreased the viability
inhibition of DEGS1 enzyme activity (DEGS1; 20 μM, 1 h pre-incubation of HCT-116 cells): ~ 38%
inhibition of DEGS1 enzyme activity (DEGS1; 20 μM, 2 h pre-incubation of HCT-116 cells): ~ 47%
LC3-II, a marker of autophagy (HCT-116 cells [1]): increase of LC3-II
C16:0-Cer (HCT-116 cells [2]; 20 μM, 2 h incubation, compared with solvent controls): significant decrease
sphingomyelin species and total SMs (HCT-116 cells [2]; 10 or 20 μM, 1-16 h): persistent decrease
total dihydroceramides, individual dhCers and dihydrosphingosine (HCT-116 cells [2]; 10 or 20 μM, after 1-2 h treatment, compared with controls): dose-dependently increased
apoptosis (annexin V staining) (HCT-116 cells [3]): induced early and late-stage apoptosis
cell viability (HCT-116 cells [4]): decreased the viability
inhibition of DEGS enzyme activity (DEGS): failed to inhibit the enzyme activity
effect on DEGS-1 protein expression [5]: no effect

Cc1c(O)cc2c(c1C)O[C@](C)(CCC[C@H](C)CCC[C@H](C)CCCC(C)C)CC2 [γT, γ-tocopherol]
IC50 (human recombinant 5-LOX): > 50 µM
inhibition of 5-LOX at 50 μM (human recombinant 5-LOX): neither γT nor δT at 50 μM inhibited COX-2 or 5-LOX
IC50 (human recombinant COX-2): > 50 µM
inhibition of COX-2 at 50 μM (human recombinant COX-2): neither γT nor δT at 50 μM inhibited COX-2

C/C(=C\CC/C(C)=C/CC[C@]1(C)CCc2cc(O)cc(C)c2O1)CC/C=C(\C)C(=O)O [δTE-13’-COOH]
cell viability (HT-29 cells): decreased the viability
LC3-II, a marker of autophagy (HCT-116 cells [1]): increase of LC3-II
effect on body weight ([6]; compared with the control diet): no effect
effect on food intake ([6]; compared with the control diet): no effect
decrease in number of large tumors (> 2 mm^2) ([6]; compared with controls, p < 0.05): 58%
colon tumors per mouse ([6]; mean ± SEM, n = 15-17, p < 0.01 vs control diet (4.7 ± 0.3)): 3.1 ± 0.3 tumors per mouse
apoptosis (annexin V staining) (HCT-116 cells [3]): induced early and late-stage apoptosis
cell viability (HCT-116 cells [4]): decreased the viability

Cc1cc(O)cc2c1O[C@](C)(CCC[C@H](C)CCC[C@H](C)CCCC(C)C)CC2 [δT, δ-tocopherol]
inhibition of 5-LOX at 50 μM (human recombinant 5-LOX): neither γT nor δT at 50 μM inhibited COX-2 or 5-LOX
inhibition of COX-2 at 50 μM (human recombinant COX-2): neither γT nor δT at 50 μM inhibited COX-2
